Bioassay records as filed in PubChem.
S1P1 ag pot: activates or potentiates agonism at human S1P1 receptor. S1P1 CRE-bla cells, forskolin, beta-lactamase FRET, potentiator mode; S1P1 agonist co-added at EC20, 2 nM; 100% = saturating reference agonist, 0% = basal. activation, % at 9.5 µM. actives 0.57% (n = 56,000);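 active = activation above a cutoff set at the mean activation of all tested compounds plus 3 SD, cut at about 54% in these data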;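 also: forskolin at 4 µM as EC80 and the EC20 agonist is SEW2871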
D1 allo mod: allosteric modulators of human D1 dopamine receptor; AID 641; B-score at 10 µM; HEK293 D1, CRE-luciferase, dopamine EC30 potentiation; actives deviate in either direction; actives 5.9% (n = 58,000); P21728;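 active = luminescence count or its row- and column-corrected plate score outside the 99.7% band of the plate's sample wells, on either side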
TNAP act DEA: human TNAP activation, intermediate phosphate acceptor. P05186. purified TNAP, CDP-star luminescence, 100 mM DEA, 30 min; stronger effect = higher value; scale: 0 levamisole-inhibited, 1 vehicle-only enzyme. activation factor at 20 µM. 64,000 tested, under 10 active. AID 813;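 active = activation factor of at least 2 at 20 µM, relative to controls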
S1P3 agonist: S1P3 (human) receptor agonism. Q99500. S1P3 NFAT-BLA reporter cells, FRET ratio; relative to 1 µM S1P, basal subtracted. activation, % at 4.5 µM. actives 0.1% (n = 60,000);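 active = activation above the screen-wide mean plus 3 SD, cut at about 4.5% in these data, passing the limit was not always enough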
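Benchmarks: high control 1 µM S1P / System: stable CHO line with human S1P3, Gα16, NFAT-BLA reporter / Dosing: single compound concentration, 4.5 µM final / Timing: 4 h compound at 37 °C, 2 h substrate at RT / Measured by: FRET β-lactamase substrate fluorescence, excitation 405 nm, 460/535 nm emission ratio, background-subtracted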
M1 agonist: agonists of M1 muscarinic receptor; CHO-M1 cells, Fluo-4 calcium fluorescence, agonist mode; stronger effect = higher value; B-score at 10 µM; AID 626; actives 3% (n = 64,000);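 active = fluorescence rise, raw or as B-score row- and column-corrected plate score, outside the 99.7% band of its plate's samples, either direction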
M1 antagonist: antagonists of rat M1 muscarinic receptor; CHO-M1 cells, Fluo-4 calcium, ACh EC80 antagonist mode; stronger effect = lower value; B-score at 10 µM; actives 3.4% (n = 64,000);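 active = calcium fluorescence response, raw or row-and-column corrected B-score, differing from the plate sample mean either way at a set confidence level, mostly lower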
Target sequence (P08482 whole entry, looked up): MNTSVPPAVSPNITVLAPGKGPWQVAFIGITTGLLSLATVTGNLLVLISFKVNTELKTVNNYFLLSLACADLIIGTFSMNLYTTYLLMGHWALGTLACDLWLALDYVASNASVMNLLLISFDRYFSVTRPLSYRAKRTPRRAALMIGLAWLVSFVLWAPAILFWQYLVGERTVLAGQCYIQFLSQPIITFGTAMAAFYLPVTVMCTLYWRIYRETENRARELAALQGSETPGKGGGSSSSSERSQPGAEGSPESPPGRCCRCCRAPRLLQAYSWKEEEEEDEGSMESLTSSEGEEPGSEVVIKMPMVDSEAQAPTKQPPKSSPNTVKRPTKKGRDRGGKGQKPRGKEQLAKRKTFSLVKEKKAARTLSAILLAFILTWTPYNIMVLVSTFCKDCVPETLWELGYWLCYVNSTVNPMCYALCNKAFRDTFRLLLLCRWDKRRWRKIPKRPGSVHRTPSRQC
M1 ag confirm: confirmation of rat M1 muscarinic receptor agonists; shares compounds with M1 agonist; CHO-M1 cells, Fluo-4 calcium fluorescence, agonist mode; actives lie on both sides; fluorescence change (max-min) at 10 µM; actives 19% (n = 1,700); AID 1488;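 active = fluorescence change differs from the solvent-only DMSO control mean at a set confidence level in both duplicate runs; inconclusive = differs from solvent-only control mean in just one of two runs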;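 also: an EC20 dose of acetylcholine follows compound addition during the same imaging run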
M4 agonist ctr: activates rat M4 receptor in counter-screen for M1 agonists. shares compounds with M1 agonist. CHO M4/Gqi5 cells, Fluo-4 calcium fluorescence, agonist mode; actives lie on both sides. fluorescence change (max-min) at 10 µM. actives 9% (n = 1,700). AID 1741;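 active = fluorescence change differing from the plate's solvent-only control wells at 99.7% confidence in both duplicates, whether higher or lower; inconclusive = differs from solvent controls in only one of two duplicates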
Large screens that a line does not name were inactive (follow-up assays come after a bar, where shown). Hits are enriched below; roughly 11% of the tested compounds scored in any of these assays.

COc1ccc(Cl)cc1NC(=O)CN1CCC(n2nnc3ccccc32)CC1	none (no result: D1 allo mod, M1 agonist, M1 antagonist)
O=c1c(-c2ccccc2)[n+]([O-])c2ccccc2n1O	M1 agonist 9.3 | M1 ag confirm inactive | M4 agonist ctr inactive
CCCCC(=O)Nc1ccc2oc(-c3ccncc3)nc2c1	M1 agonist 2.5 (no result: S1P1 ag pot) | M1 ag confirm inconclusive | M4 agonist ctr inactive
CCOc1ccccc1N1CCN(Cc2cccc(OC)c2OC)CC1	none
O=C(Cn1nnc(-c2ccccc2F)n1)Nc1ccc2c(c1)OCO2	M1 agonist 5.68 | M1 ag confirm inconclusive | M4 agonist ctr inactive
CC1CN(c2nc3c(c(=O)n(C)c(=O)n3C)n2Cc2c(F)cccc2Cl)CC(C)O1 (stereo not given)	none
CCn1c(=O)c(C(C)=O)nc2ccccc21	none
CCN1CCN(C(=O)C2c3cc(OC)c(OC)cc3C(=O)N(C)C2c2ccc(SC)cc2)CC1 (stereo not given)	none (no result: S1P1 ag pot, S1P3 agonist)
N#CC(C(=O)NCCc1ccccc1)c1nc2ccccc2nc1N1CCCCC1 (stereo not given)	M1 agonist 17 | M1 ag confirm 63 | M4 agonist ctr inactive
COc1ccccc1NC(=O)Cc1nn(C)c(=O)c2ccccc12	M1 agonist 2.67 | M1 ag confirm inactive | M4 agonist ctr inconclusive
Nc1nnc(SCc2cccc(C(F)(F)F)c2)s1	M1 agonist 1.63 | M1 ag confirm inactive | M4 agonist ctr inconclusive
COCCCNC(=O)C1CCN(C(=O)Nc2ccc(Cl)cc2)CC1	none
Cn1nc(CC(=O)Nc2ccc3c(c2)OCCO3)c2ccccc2c1=O	S1P1 ag pot 91.7, M1 agonist 4.53 | M1 ag confirm inactive | M4 agonist ctr inactive
CCC1C2CN(C(C)=O)CC=C2C(C#N)=C(N)C1(C#N)C#N (stereo not given)	none
O=C(c1cccs1)N(Cc1nc2sc3c(c2c(=O)[nH]1)CCCC3)C1CCCC1	none
CC(C(=O)OCc1nnc(-c2ccccc2)o1)N1C(=O)c2ccccc2C1=O (stereo not given)	M1 agonist -2.15 (no result: S1P1 ag pot, D1 allo mod, S1P3 agonist) | M1 ag confirm inactive | M4 agonist ctr inactive
CCOC(=O)CNC(=O)c1ccccc1Br	none
CN1CC=C2C(C#N)=C(N)C(C#N)(C#N)C(Cc3ccccc3)C2C1 (stereo not given)	M1 agonist 30 | M1 ag confirm 98 | M4 agonist ctr inactive
COC(=O)c1c(=O)n(O)c2ccc(OC)cc2[n+]1[O-]	M1 agonist 19.3 | M1 ag confirm 117 | M4 agonist ctr 95.6
Cc1cc(N)n(-c2ccccc2)n1	none (no result: S1P1 ag pot, S1P3 agonist)
CCOc1ccccc1N1CCN(c2nc3ccccc3nc2C(C#N)C(=O)OC)CC1 (stereo not given)	D1 allo mod -4.3, M1 agonist 7.7 | M1 ag confirm inconclusive | M4 agonist ctr inactive
COc1ccccc1N1CCN(C(=O)c2ccc(CS(=O)(=O)c3ccccc3OC)o2)CC1	M1 agonist 4.5 | M1 ag confirm inactive | M4 agonist ctr inconclusive
COc1cccc(OCC(O)CN2C(C)CCCC2C)c1 (stereo not given)	none
COc1cc(OC)cc(-c2nnc(SCc3c(F)cccc3Cl)o2)c1	M1 agonist -2.79 | M1 ag confirm inconclusive | M4 agonist ctr inactive
Cc1ccccc1CN(c1ccc(C(=O)N2CCCC2)cc1)S(C)(=O)=O	M1 agonist 3.24 | M1 ag confirm inactive | M4 agonist ctr inactive
COc1ccc(C2=CC(c3c(C)nn(-c4ccccc4)c3Cl)n3nnnc3N2)cc1OC (stereo not given)	M1 agonist 5.49 | M1 ag confirm inactive | M4 agonist ctr inactive
Cc1ccc2[nH]c3c(N4CCOCC4)ncnc3c2c1	none
COCCN1C(=O)C(CC(=O)Nc2ccc(C(C)=O)cc2)SC1=Nc1ccccc1 (stereo not given)	M1 agonist 3.86 | M1 ag confirm inconclusive | M4 agonist ctr inactive
CCCN1Cc2cccc(C(=O)N3CCN(c4cc(Cl)ccc4C)CC3)c2C1=O	M1 agonist 2.3 | M1 ag confirm inconclusive | M4 agonist ctr inactive
Cn1c(C(=O)NC2CCCC2)cc2c(=O)n(C)c3ccccc3c21	M1 agonist 4.1 | M1 ag confirm -39 | M4 agonist ctr inactive
COc1cc(C2C3CN(C)CC=C3C(C#N)=C(N)C2(C#N)C#N)ccc1OC(C)C (stereo not given)	D1 allo mod -4.9, M1 agonist 5.1 (no result: S1P1 ag pot, S1P3 agonist) | M1 ag confirm inactive | M4 agonist ctr inactive
COc1ccccc1C(=O)Nc1c(C)n(C)n(-c2ccccc2)c1=O	none
N=c1c(S(=O)(=O)c2ccccc2)cc2c(=O)n3ccccc3nc2n1CCN1CCOCC1	none (no result: S1P1 ag pot, S1P3 agonist)
CCOC(=O)Cc1nnc2c(Nc3ccc(Cl)cc3)nc3nonc3n12	none
CCN(CC)c1nc2ccccc2nc1C(C#N)C(=O)NCCCOC (stereo not given)	M1 agonist 5.01 | M1 ag confirm inactive | M4 agonist ctr inactive
COc1ccc(C)cc1S(=O)(=O)N(CC(=O)N1CCCC1)c1ccccc1	none (no result: S1P1 ag pot)
CCOC(=O)COn1c(=O)c(-c2cccs2)[n+]([O-])c2ccccc21	M1 agonist 88 | M1 ag confirm 800 | M4 agonist ctr inconclusive
Cc1csc(SCc2c(C(=O)O)oc3ccccc23)n1	none
CCCS(=O)(=O)Nc1cc(C(F)(F)F)ccc1OCCOC	none
COc1ccc(Cc2nnc(NC(=O)c3cccs3)s2)cc1	none
CCC(C)(C)n1nnnc1CN1CCN(c2nc3cc(OC)ccc3cc2C#N)CC1	none
O=C(CSc1n[nH]c(=O)n1C1CC1)Nc1cc(Cl)ccc1Oc1ccccc1	M1 agonist 6.89, M1 antagonist -2.73 | M1 ag confirm inactive | M4 agonist ctr inactive
